From ChEMBL document CHEMBL4334446, “Evaluating the effects of fluorine on biological properties and metabolic stability of some antitubulin 3-substituted 7-phenyl-pyrroloquinolinones” (Eur J Med Chem, 2019)
Active and inactive are the calls of the source. No cut-off for these calls is given here.

Columns and labels:
MDA-MB-231 = test: Growth inhibition of human MDA-MB-231 cells incubated for 72 hrs by MTT assay; assay type: functional; conditions: MDA-MB-231, 72 h
HeLa [1] = test: Cell cycle arrest in human HeLa cells assessed as proportion of mitotic cells at 50 nM incubated for 24 hrs by PI staining based flow cytometric assay (reference value: 1.5%); assay type: functional
[2] = Growth inhibition of human DND41 cells incubated for 72 hrs by MTT assay; assay type: functional; conditions: DND41, 72 h
How it was run: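 Leukemia lines were grown in RPMI-1640; the CEM^Vbl-100 medium also contained 100 ng/mL vinblastine. Cells were seeded at 8 × 10³ per well and left 18 h at 37 °C, 5% CO2. Medium was then replaced with fresh medium holding graded compound concentrations (DMSO stocks), in triplicate, for 72 h. Viability was read by MTT, and GI50 = concentration inhibiting proliferation 50%.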

HeLa [3] = test: Cell cycle arrest in human HeLa cells assessed as decrease in cdc25c protein expression level at 50 to 100 nM incubated for 24 hrs by western blot analysis; assay type: functional, cell-based
How it was run: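 HeLa cells were exposed for set times, including 24 and 48 h, then washed in cold PBS and lysed on ice for 30 min. Lysates were cleared at 15000 × g at 4 °C. 10 µg protein was run by SDS-PAGE and transferred to PVDF. Blots were probed 2 h at room temperature with primary antibodies, then peroxidase secondary antibodies, and detected by ECL. Membranes were reprobed for actin as loading control.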

A-375 [4] = test: Induction of cell cycle arrest in human A375 cells assessed as reduction in cell population at S phase at 50 to 100 nM incubated for 24 hrs by PI staining based flow cytometric analysis; assay type: functional
How it was run: (§1)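 A375 and A2058 melanoma cells were treated 24 h. Cells were fixed in ice-cold 70% ethanol, then given lysis buffer with RNase A and 0.1% Triton X-100 and stained with PI. Phase distribution came from flow cytometric DNA histograms. Mean ± SEM of two independent experiments.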

MDA-MB-468 = test: Growth inhibition of human MDA-MB-468 cells incubated for 72 hrs by MTT assay; assay type: functional; conditions: MDA-MB-468, 72 h
HeLa [5] = test: Cell cycle arrest in human HeLa cells assessed as proportion of mitotic cells at 100 nM incubated for 24 hrs by PI staining based flow cytometry (reference value: 1.5%); assay type: functional
A2058 [6] = test: Induction of cell cycle arrest in human A2058 cells assessed as reduction in cell population at S phase at 50 to 100 nM incubated for 24 hrs by PI staining based flow cytometric analysis; assay type: functional; how it was run: as §1
A-375 [7] = test: Induction of cell cycle arrest in human A375 cells assessed as reduction in cell population at G1 phase at 50 to 100 nM incubated for 24 hrs by PI staining based flow cytometric analysis; assay type: functional; how it was run: as §1
A2058 [8] = test: Induction of cell cycle arrest in human A2058 cells assessed as accumulation of cells at G2/M phase at 50 to 100 nM incubated for 24 hrs by PI staining based flow cytometric analysis; assay type: functional; how it was run: as §1
B16-BL6 = test: Antitumour activity against mouse B16-BL6 cells allografted in C57BL/6 mouse assessed as reduction in tumor mass at 7.5 mg/kg, ip administrated every other day relative to control; assay type: functional
How it was run: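 Male C57BL/6 mice (six weeks old) got 2.5×10^5 BL6-B16 murine melanoma cells s.c. in the dorsolateral flank, in PBS. Once tumors were measurable (about 100 mm³), mice were randomized and given drug i.p. every other day in 50 µL DMSO. Vehicle (DMSO) group served as control. Tumor volume = (D × d²)/2; tumor weight taken at end. 5 animals per group, mean ± SEM.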

[9] = Metabolic stability in human liver microsomes at 10 uM incubated for 30 mins in phosphate buffer at pH 7.4 by HPLC analysis; assay type: ADME, Microsome; conditions: pH 7.4, 0.5 h
How it was run: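 Test compound (10 μM, final) incubated at 37 °C with pooled mixed-gender HLMs (0.5 mg/mL) in 0.1 M KH₂PO₄ pH 7.4 without NADPH. Sampled at 0 and 30 min, quenched with ice-cold acetonitrile, centrifuged, supernatant analysed by HPLC with fluorescence detection (ex 344/em 493 nm). Percent remaining calculated from peak area relative to 0 min; mean ± SD, n = 3.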

[10] = Selectivity ratio of GI50 for PHA-stimulated human PBL cells to GI50 for human DND41 cells incubated for 72 hrs by MTT assay
How it was run: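 Leukemia cells (CEM, DND-41, Jurkat) were grown in RPMI-1640 at 8×10³ cells/well and left 18 h. Donor PBL were gradient-separated, held overnight, and non-adherent cells set at 5×10^5 cells/mL with 2.5 µg/mL PHA. Both were exposed 72 h at 37 °C to graded compound concentrations, read by MTT. The ratio is PBL GI50 over leukemia GI50.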

[11] = Drug metabolism in human liver microsomes at 10 uM incubated for 60 mins in presence of NADPH by HPLC analysis; assay type: ADME, Microsome; conditions: 1 h
How it was run: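 Compound (10 µM) was incubated 0 or 60 min at 37 °C with pooled HLMs (1 mg/mL), with or without 1 mM NADPH, or in buffer only (0.1 M KH2PO4 pH 7.4). Reactions were stopped with ice-cold acetonitrile. Remaining parent was measured by HPLC-fluorescence relative to 0 min; mean ± SD, n = 3.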

[12] = Metabolic stability in human liver microsomes at 10 uM incubated for 60 mins in absence of NADPH by HPLC analysis; assay type: ADME, Microsome; conditions: 1 h
How it was run: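 Compound at 10 μM final was incubated at 37 °C with pooled mixed-gender HLMs (1 mg/mL) in 0.1 M KH₂PO₄ pH 7.4, NADPH omitted, for 0 or 60 min. Reaction was started by adding microsomes after 3-min equilibration and stopped with ice-cold acetonitrile. Supernatant was analysed by HPLC-fluorescence. Percent remaining at 60 min is relative to 0 min; mean ± SD, n = 3.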

[13] = Metabolic stability in NADPH-supplemented human liver microsomes assessed as parent compound remaining at 37 degC incubated for 30 mins; assay type: ADME, Microsome; conditions: read-out: Stability
How it was run: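 Compound (10 µM) was incubated at 37 °C with 0.5 mg/mL pooled HLMs and 1 mM NADPH in 0.1 M KH2PO4 pH 7.4, sampled at 0, 2, 5, 15 and 30 min. Controls without NADPH, or buffer only, ran 0 and 30 min. Parent was quantified by HPLC-fluorescence as % of the 0 min level, n = 3. t1/2 = 0.693/k, with k from regression of ln % remaining versus time.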

[14] = Metabolic stability in human liver microsomes assessed as retention time of the parent compound at 10 uM incubated for 60 mins in presence of NADPH by HPLC analysis; assay type: ADME, Microsome; conditions: 1 h
How it was run: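 Compound (10 µM) was incubated with pooled mixed-gender HLMs (0.5 mg protein/mL), 1 mM NADPH and 0.1 M KH2PO4 pH 7.4 for 60 min at 37 °C, aerobic. The reaction was started with microsomes and stopped with ice-cold acetonitrile; controls lacked NADPH. The supernatant went to C8 HPLC with fluorescence detection (ex 344, em 493 nm). Collected peaks were analyzed by ESI+ mass spectrometry.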

[15] = Metabolic stability in human liver microsomes at 10 uM incubated for 60 mins in presence of NADPH by ESI-MS analysis; assay type: ADME, Microsome; conditions: 1 h

Structure (SMILES) | GI50 (MDA-MB-231) [nM] | Activity (HeLa [1]) [%] | GI50 [2] [nM] | inhibition (HeLa [3]) | Activity (A-375 [4]) | GI50 (MDA-MB-468) [nM] | Activity (HeLa [5]) [%] | Activity (A2058 [6]) | Activity (A-375 [7]) | Activity (A2058 [8]) | inhibition in vivo at 7.5 mg/kg (B16-BL6) [%] | Stability [9] | RatioGI50 [10] | Drug metabolism [11] | Stability [12] | remaining at 0.5 h [13] [%] | Retention_time [14] [min] | Drug metabolism [15]
CCn1ccc2c3c(=O)cc(-c4ccccc4F)[nH]c3ccc21 | 164 | 10 | 0.26 | Active | Active | 22.3 | 44 | Active | Active | Active | 60 | Stable | 10000 - 30000 | – | – | – | – | –
CCn1ccc2c3c(=O)cc(-c4ccccc4)[nH]c3ccc21 | – | – | – | – | – | – | – | – | – | – | – | Stable | 10000 - 30000 | Metabolite_Detected | Stable | < 70 | 12.9 | Metabolite_Detected
